Common to all, as to type: functional
The subject of experiment [1] is Staphylococcus aureus. The experiment can be described thus: Potentiation of ampicillin induced antibacterial activity against methicillin-resistant Staphylococcus aureus COL assessed as ampicillin MIC at 50 uM after 18 hrs by CLSI protocol based broth microdilution assay.
The test system of experiment [2] is Staphylococcus aureus. Briefly: Potentiation of cefoxitin induced antibacterial activity against methicillin-resistant Staphylococcus aureus USA300 assessed as fold change in cefoxitin MIC at 50 uM after 18 hrs by CLSI protocol based broth microdilution assay.
Experiment [3] has as its system Staphylococcus aureus. Briefly: Potentiation of ampicillin induced antibacterial activity against methicillin-resistant Staphylococcus aureus ATCC 43300 assessed as ampicillin MIC at 50 uM after 18 hrs by CLSI protocol based broth microdilution assay.
In experiment [4] the test system is Staphylococcus aureus. Briefly: Potentiation of oxacillin induced antibacterial activity against methicillin-resistant Staphylococcus aureus ATCC 43300 assessed as fold change in oxacillin MIC at 50 uM after 18 hrs by CLSI protocol based broth microdilution assay.
Experiment [5] concerns Staphylococcus aureus. The experiment can be described thus: Potentiation of ceftazidime induced antibacterial activity against methicillin-resistant Staphylococcus aureus COL assessed as ceftazidime MIC at 50 uM after 18 hrs by CLSI protocol based broth microdilution assay.
The test system of experiment [6] is Staphylococcus aureus. The experiment can be described thus: Potentiation of ampicillin induced antibacterial activity against methicillin-resistant Staphylococcus aureus ATCC 43300 assessed as fold change in ampicillin MIC at 50 uM after 18 hrs by CLSI protocol based broth microdilution assay.
For experiment [7], the system named is Staphylococcus aureus. Briefly: Upregulation of pbp2 gene expression in methicillin-resistant Staphylococcus aureus ATCC 43300 assessed as fold change by RT-PCR method.
The subject of experiment [8] is Staphylococcus aureus. Briefly: Potentiation of ceftazidime induced antibacterial activity against methicillin-resistant Staphylococcus aureus USA100 assessed as ceftazidime MIC at 50 uM after 18 hrs by CLSI protocol based broth microdilution assay.
Experiment [9] relates to Staphylococcus aureus. Briefly: Potentiation of ceftazidime induced antibacterial activity against methicillin-resistant Staphylococcus aureus COL assessed as fold change in ceftazidime MIC at 50 uM after 18 hrs by CLSI protocol based broth microdilution assay.
The test system of experiment [10] is Staphylococcus aureus. The experiment can be described thus: Potentiation of ampicillin induced antibacterial activity against methicillin-resistant Staphylococcus aureus USA100 assessed as ampicillin MIC at 50 uM after 18 hrs by CLSI protocol based broth microdilution assay.
For experiment [11], the system named is Staphylococcus aureus. Briefly: Potentiation of oxacillin induced antibacterial activity against methicillin-resistant Staphylococcus aureus COL assessed as fold change in oxacillin MIC at 50 uM after 18 hrs by CLSI protocol based broth microdilution assay.
Experiment [12] relates to Staphylococcus aureus. The experiment can be described thus: Potentiation of cefoxitin induced antibacterial activity against methicillin-resistant Staphylococcus aureus ATCC 43300 assessed as fold change in cefoxitin MIC at 50 uM after 18 hrs by CLSI protocol based broth microdilution assay.
For experiment [13], the system named is Staphylococcus aureus. Briefly: Potentiation of methicillin induced antibacterial activity against methicillin-resistant Staphylococcus aureus USA300 assessed as fold change in methicillin MIC at 50 uM after 18 hrs by CLSI protocol based broth microdilution assay.
The subject of experiment [14] is Staphylococcus aureus. The experiment can be described thus: Potentiation of ampicillin induced antibacterial activity against methicillin-resistant Staphylococcus aureus COL assessed as fold change in ampicillin MIC at 50 uM after 18 hrs by CLSI protocol based broth microdilution assay.
Experiment [15] concerns Staphylococcus aureus. The experiment can be described thus: Antibacterial activity against methicillin-resistant Staphylococcus aureus ATCC 43300 assessed as inhibition of bacterial growth after 18 hrs by CLSI protocol based broth microdilution assay. In outline: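 Broth microdilution MIC of carbazole alone vs MRSA ATCC 43300, tested up to 200 μM.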
The subject of experiment [16] is Staphylococcus aureus. The experiment can be described thus: Potentiation of ceftazidime induced antibacterial activity against methicillin-resistant Staphylococcus aureus ATCC 43300 assessed as fold change in ceftazidime MIC at 50 uM after 18 hrs by CLSI protocol based broth microdilution assay.
Experiment [17] deals with Staphylococcus aureus. The experiment can be described thus: Potentiation of methicillin induced antibacterial activity against methicillin-resistant Staphylococcus aureus COL assessed as fold change in methicillin MIC at 50 uM after 18 hrs by CLSI protocol based broth microdilution assay.
Experiment [18] deals with Staphylococcus aureus. The experiment can be described thus: Potentiation of methicillin induced antibacterial activity against methicillin-resistant Staphylococcus aureus USA100 assessed as methicillin MIC at 50 uM after 18 hrs by CLSI protocol based broth microdilution assay.
For experiment [19], the system named is Staphylococcus aureus. Briefly: Potentiation of ampicillin induced antibacterial activity against methicillin-resistant Staphylococcus aureus USA300 assessed as fold change in ampicillin MIC at 50 uM after 18 hrs by CLSI protocol based broth microdilution assay.
The test system of experiment [20] is Staphylococcus aureus. Briefly: Potentiation of methicillin induced antibacterial activity against methicillin-resistant Staphylococcus aureus USA100 assessed as fold change in methicillin MIC at 50 uM after 18 hrs by CLSI protocol based broth microdilution assay.
Experiment [21] concerns Staphylococcus aureus. Briefly: Potentiation of oxacillin induced antibacterial activity against methicillin-resistant Staphylococcus aureus USA300 assessed as fold change in oxacillin MIC at 50 uM after 18 hrs by CLSI protocol based broth microdilution assay.
Experiment [22] has as its system Staphylococcus aureus. Briefly: Potentiation of oxacillin induced antibacterial activity against methicillin-resistant Staphylococcus aureus USA100 assessed as oxacillin MIC at 50 uM after 18 hrs by CLSI protocol based broth microdilution assay.
The test system of experiment [23] is Staphylococcus aureus. The experiment can be described thus: Potentiation of oxacillin induced antibacterial activity against methicillin-resistant Staphylococcus aureus USA 100 assessed as fold change in oxacillin MIC at 50 uM after 18 hrs by CLSI protocol based broth microdilution assay.
Experiment [24] concerns Staphylococcus aureus. Briefly: Potentiation of cefoxitin induced antibacterial activity against methicillin-resistant Staphylococcus aureus ATCC 43300 assessed as cefoxitin MIC at 50 uM after 18 hrs by CLSI protocol based broth microdilution assay.
Experiment [25] deals with Staphylococcus aureus. Briefly: Potentiation of ceftazidime induced antibacterial activity against methicillin-resistant Staphylococcus aureus USA100 assessed as fold change in ceftazidime MIC at 50 uM after 18 hrs by CLSI protocol based broth microdilution assay.
Experiment [26] relates to Staphylococcus aureus. The experiment can be described thus: Potentiation of ceftazidime induced antibacterial activity against methicillin-resistant Staphylococcus aureus USA300 assessed as ceftazidime MIC at 50 uM after 18 hrs by CLSI protocol based broth microdilution assay.
The test system of experiment [27] is Staphylococcus aureus. The experiment can be described thus: Potentiation of cefoxitin induced antibacterial activity against methicillin-resistant Staphylococcus aureus USA300 assessed as cefoxitin MIC at 50 uM after 18 hrs by CLSI protocol based broth microdilution assay.
The test system of experiment [28] is Staphylococcus aureus. The experiment can be described thus: Potentiation of ampicillin induced antibacterial activity against methicillin-resistant Staphylococcus aureus USA100 assessed as fold change in ampicillin MIC at 50 uM after 18 hrs by CLSI protocol based broth microdilution assay.
The subject of experiment [29] is Staphylococcus aureus. Briefly: Potentiation of cefoxitin induced antibacterial activity against methicillin-resistant Staphylococcus aureus USA100 assessed as cefoxitin MIC at 50 uM after 18 hrs by CLSI protocol based broth microdilution assay.
Experiment [30] deals with Staphylococcus aureus. The experiment can be described thus: Potentiation of oxacillin induced antibacterial activity against methicillin-resistant Staphylococcus aureus USA300 assessed as oxacillin MIC at 50 uM after 18 hrs by CLSI protocol based broth microdilution assay.
In experiment [31] the test system is Staphylococcus aureus. The experiment can be described thus: Potentiation of ceftazidime induced antibacterial activity against methicillin-resistant Staphylococcus aureus ATCC 43300 assessed as ceftazidime MIC at 50 uM after 18 hrs by CLSI protocol based broth microdilution assay.
Experiment [32] relates to Staphylococcus aureus. Briefly: Potentiation of cefoxitin induced antibacterial activity against methicillin-resistant Staphylococcus aureus COL assessed as cefoxitin MIC at 50 uM after 18 hrs by CLSI protocol based broth microdilution assay.

Converted amounts (≈) assume the structure as drawn. Bounds are passed on as bounds.

For the molecule `Brc1cccc2c1[nH]c1ccccc12`, the MIC in the experiment with Staphylococcus aureus [1] is 16 µg/mL; in the experiment on Staphylococcus aureus [3], 4 µg/mL; in the experiment with Staphylococcus aureus [5] it was 1020 µg/mL; in the experiment on Staphylococcus aureus [8], 256 µg/mL; in the experiment on Staphylococcus aureus [10], 8 µg/mL; in the experiment on Staphylococcus aureus [15], over 200 µM. Also, the MIC in the experiment on Staphylococcus aureus [18] amounted to 8 µg/mL; in the experiment with Staphylococcus aureus [22] it was 0.5 µg/mL; in the experiment on Staphylococcus aureus [24], 16 µg/mL; with Staphylococcus aureus [26], 256 µg/mL; with Staphylococcus aureus [27], 16 µg/mL; with Staphylococcus aureus [29], 16 µg/mL. In addition, the figures for the MIC with Staphylococcus aureus [30], in the experiment on Staphylococcus aureus [31] and with Staphylococcus aureus [32] were 16 µg/mL, 64 µg/mL and 256 µg/mL, respectively. For the same molecule, the “fold change (FC)” value with Staphylococcus aureus [2] came to 2; in the experiment on Staphylococcus aureus [4] it was 8; with Staphylococcus aureus [6] it was 8; in the experiment with Staphylococcus aureus [7] it was 2; in the experiment on Staphylococcus aureus [9], 1; with Staphylococcus aureus [11] it was 1. Besides, the “fold change (FC)” value came to 4 in the experiment with Staphylococcus aureus [12]; 4 in the experiment with Staphylococcus aureus [13]; 2 in the experiment on Staphylococcus aureus [14]; 2 with Staphylococcus aureus [16]; 1 in the experiment with Staphylococcus aureus [17]; 1 with Staphylococcus aureus [19]. The “fold change (FC)” value in the experiment with Staphylococcus aureus [20] is 64; with Staphylococcus aureus [21], 4; in the experiment on Staphylococcus aureus [23], 512; in the experiment on Staphylococcus aureus [25] it was 2; in the experiment on Staphylococcus aureus [28], 4.
As to `Brc1cccc2[nH]c3ccccc3c12`, the fold change (FC) in the experiment on Staphylococcus aureus [7] was 2. In addition, the MIC in the experiment with Staphylococcus aureus [15] came out at 100 µM (≈ 24.6 µg/mL).
For the molecule `Brc1ccc2[nH]c3ccc(Br)cc3c2c1`, the MIC is 8 µg/mL in the experiment with Staphylococcus aureus [1]; 16 µg/mL in the experiment on Staphylococcus aureus [3]; 1020 µg/mL with Staphylococcus aureus [5]; 256 µg/mL in the experiment with Staphylococcus aureus [8]; 32 µg/mL in the experiment on Staphylococcus aureus [10]; over 200 µM with Staphylococcus aureus [15]. Besides, the MIC in the experiment with Staphylococcus aureus [18] was found to be 32 µg/mL; in the experiment on Staphylococcus aureus [22], 128 µg/mL; in the experiment on Staphylococcus aureus [24], 32 µg/mL; in the experiment on Staphylococcus aureus [26], 256 µg/mL; in the experiment with Staphylococcus aureus [27], 64 µg/mL; with Staphylococcus aureus [29], 64 µg/mL. Besides, the MIC came to 16 µg/mL in the experiment on Staphylococcus aureus [30], 128 µg/mL in the experiment with Staphylococcus aureus [31] and 512 µg/mL in the experiment with Staphylococcus aureus [32]. The “fold change (FC)” value in the experiment on Staphylococcus aureus [2] turned out to be 1; in the experiment with Staphylococcus aureus [4] it was 4; with Staphylococcus aureus [6], 1; in the experiment on Staphylococcus aureus [9], 1; with Staphylococcus aureus [11] it was 4; with Staphylococcus aureus [12], 2. Also, the “fold change (FC)” value in the experiment on Staphylococcus aureus [13] is recorded as 4; in the experiment with Staphylococcus aureus [14], 2; in the experiment with Staphylococcus aureus [16] it was 1; in the experiment on Staphylococcus aureus [17] it was 1; in the experiment on Staphylococcus aureus [19], 1; in the experiment on Staphylococcus aureus [20] it was 16. Besides, the “fold change (FC)” value stood at 2 in the experiment with Staphylococcus aureus [21], 4 in the experiment on Staphylococcus aureus [23], 4 in the experiment with Staphylococcus aureus [25] and 1 with Staphylococcus aureus [28].
